# Data: ChEMBL document CHEMBL4138212, “Novel triazine dimers with potent antitrypanosomal activity” (Eur J Med Chem, 2018)
# pIC50: −log10 of the molar value. Active and inactive are the calls of the source. The rule behind the calls is not given here.
# Tests used:
# [1] = system: Trypanosoma brucei brucei; experiment: Antitrypanosomal activity against suramin-sensitive Trypanosoma brucei brucei Squib 427 after 72 hrs by resazurin dye-based fluorometric method; assay type: functional, organism-based; settings: Squib 427, 72 h
# Summary of the method: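 Bloodstream parasites in HMI-9 with 10% heat-inactivated FBS at 7×10⁴/mL were exposed to five 4-fold dilutions from 64 µg/mL for 72 h at 37 °C in 5% CO₂. IC₅₀ comes from % growth reduction versus controls, as the mean of at least two independent determinations.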
# [2] = system: Trypanosoma brucei rhodesiense; experiment: Antitrypanosomal activity against Trypanosoma brucei rhodesiense STIB-900 after 72 hrs by resazurin dye-based fluorometric method; assay type: functional, organism-based; settings: STIB-900, 72 h
# Summary of the method: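 Parasites in HMI-9 with 10% heat-inactivated FBS at 2×10⁴/mL were exposed to five 4-fold dilutions from 64 µg/mL for 72 h at 37 °C in 5% CO₂. IC₅₀ comes from % growth reduction versus controls, as the mean of at least two independent determinations.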
# [3] = system: Trypanosoma cruzi; experiment: Antitrypanosomal activity against beta-galactosidase expressing nifurtimox-sensitive Trypanosoma cruzi Tulahuen CL2 infected in human MRC5 SV2 cells assessed as decrease in parasite burden after 168 hrs by spectrophotometric method; assay type: functional, organism-based; settings: Tulahuen CL2, MRC-5 SV2, 168 h
# [4] = system: Leishmania infantum; experiment: Antileishmanial activity against amastigote stage of Leishmania infantum MHOM/MA(BE)/67 infected in mouse primary peritoneal macrophages assessed as decrease in parasite burden after 120 hrs by Giemsa staining-based microscopic method; assay type: functional, organism-based; settings: MHOM/MA(BE)/67, 120 h
# [5] = Cytotoxicity against human MRC5 SV2 cells assessed as decrease in cell viability after 72 hrs by resazurin dye-based fluorometric method; settings: MRC-5 SV2, 72 h
# [6] = system: Plasmodium falciparum; experiment: Antiplasmodial activity against chloroquine-resistant Plasmodium falciparum K1 infected in human O-positive erythrocytes assessed as decrease in parasitaemia after 72 hrs by NBT dye-based spectrophotometric method; assay type: functional, organism-based; settings: K1, 72 h
# [7] = system: Trypanosoma brucei brucei; experiment: (§1) Antitrypanosomal activity against suramin-sensitive Trypanosoma brucei brucei Squib 427 infected in Swiss mouse assessed as increase in mouse survival at 10 mg/kg administered first dose orally 1/2 hrs prior to infection followed by dosed intraperitoneally as qd for 5 days measured on day 14 post infection; assay type: functional, organism-based
# Summary of the method: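 Female Swiss mice, 6 per group, were infected IP with about 1×10⁴ trypanosomes in 0.25 ml PBS-diluted donor blood on day 0. The first dose was given orally ½ h before infection, then IP for 5 days. Vehicles were 100% DMSO or DMSO/PEG200 (1/50); suramin was formulated in PBS. Mortality was monitored daily, ill animals were euthanized, and survivors were counted on day 14 post-infection.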
# [8] = system: Trypanosoma brucei brucei; experiment: as §1, with “reduction” for “increase”, “parasitemia” for “mouse survival”, “4 of compound dosing by Giemsa staining-based microscopic method relative to control” for “14 post infection”; assay type: functional; set-up: scale not given: the % may be the effect or the level left
# Summary of the method: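 Female Swiss mice, 6 per group, were infected IP with about 1×10⁴ trypanosomes on day 0. The first dose was given orally ½ h before infection, then IP for 5 days, in DMSO, DMSO/PEG200 (1/50) or PBS for suramin. On day 4, tail-vein blood smears were Giemsa-stained and counted microscopically. Activity = 100 − (mean parasitemia treated/mean vehicle-infected control)×100.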
Compound,pIC50 [3],pIC50 [5],other results
Cc1cc(C)c(Nc2nc(Nc3ccc(C#N)cc3)nc(Nc3ccc(Nc4nc(Nc5ccc(C#N)cc5)nc(Nc5c(C)cc(C)cc5C)n4)cc3)n2)c(C)c1,< 4.19,< 4.19,pIC50 [1]: 6.28; pIC50 [2]: 7.70; pIC50 [4]: < 4.19; pIC50 [6]: < 4.19
CO[C@H]1O[C@@H]2O[C@@]3(C)CC[C@H]4[C@H](C)CC[C@@H]([C@H]1C)[C@@]24OO3,–,< 4.19,pIC50 [6]: 7.70
O=C(Cn1ccnc1[N+](=O)[O-])NCc1ccccc1 [BENZNIDAZOLE],5.59,< 4.19,–
CCN(CC)CCCC(C)Nc1ccnc2cc(Cl)ccc12 (stereo not drawn) [CHLOROQUINE],–,< 4.19,–
Nc1nc(N)nc(Nc2ccc([As]3SCC(CO)S3)cc2)n1 (stereo not drawn) [MELARSOPROL],–,5.13,–
CCCCCCCCCCCCCCCCOP(=O)([O-])OCC[N+](C)(C)C [MILTEFOSINE],–,< 4.19,–
CC1CS(=O)(=O)CCN1/N=C/c1ccc([N+](=O)[O-])o1 (stereo not drawn) [NIFURTIMOX],6.15,< 4.19,–
Cc1ccc(C(=O)Nc2ccc(S(=O)(=O)O)c3cc(S(=O)(=O)O)cc(S(=O)(=O)O)c23)cc1NC(=O)c1cccc(NC(=O)Nc2cccc(C(=O)Nc3cc(C(=O)Nc4ccc(S(=O)(=O)O)c5cc(S(=O)(=O)O)cc(S(=O)(=O)O)c45)ccc3C)c2)c1 [SURAMIN],–,< 4.19,Activity [7]: Active; Activity [8]: 100%
